Source: PubChem BioAssay (Broad Institute)
Pf Dd2 inh: P. falciparum Dd2 growth inhibition; SYBR Green, 72 h; hits give low values; activity change, % at 10 µM; hit rate 2.3% among 94,000; AID 1159554; in the data active = activity change below about -80%; inconclusive = no clear call, values can overlap the other calls
IDH1 mut inh: inhibitors of human IDH1 R132H. IDH1 R132H reductase, diaphorase/resazurin fluorescence, 60 min. inhibition, % at 10 µM. hit rate 0.18% among 70,000. O75874; in the data active = inhibition above about 34%; inconclusive = no clear call, values can overlap the other calls; inactive = below about 11%;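 also: 0% = DMSO and 100% = no enzyme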
Target sequence (O75874 whole entry R132H): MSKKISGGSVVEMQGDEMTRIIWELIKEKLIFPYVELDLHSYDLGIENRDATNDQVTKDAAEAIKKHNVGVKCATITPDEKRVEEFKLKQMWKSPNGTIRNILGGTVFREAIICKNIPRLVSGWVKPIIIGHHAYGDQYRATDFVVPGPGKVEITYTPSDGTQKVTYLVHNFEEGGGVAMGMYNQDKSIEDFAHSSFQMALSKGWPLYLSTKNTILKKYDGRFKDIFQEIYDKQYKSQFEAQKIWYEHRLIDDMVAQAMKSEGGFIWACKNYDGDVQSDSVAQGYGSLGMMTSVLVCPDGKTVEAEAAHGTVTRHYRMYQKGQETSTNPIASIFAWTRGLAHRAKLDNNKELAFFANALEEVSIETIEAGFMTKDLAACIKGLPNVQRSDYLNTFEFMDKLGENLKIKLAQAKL
KDM4C inh: inhibitors of human demethylase GASC-1 KDM4C; Q9H3R0; inhibition, % at 12.5 µM; AID 720574; hit rate 0.15% among 96,000; GST-KDM4C 2-372, H3K9me3 peptide, LANCE TR-FRET;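 active = mean replicate inhibition above about 25%, with at least 55% of replicates also reaching it, limit read from the data, passing the limit was not always enough; inconclusive = only one of those two conditions met; inactive = neither condition met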
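Material: GST-tagged GASC-1 (JMJD2C) catalytic fragment, aa 2-372. Input: enzyme final amount 10 nM. Medium: HEPES buffer, pH 7.5, plus ascorbate. Reagent: H3K9me3 peptide substrate, Fe(II), 2-oxoglutarate. Doses: single dose. Times: reaction 30 min RT, detection step 1 h RT. Measured by: LANCE TR-FRET. Evaluation: Fall in 671/618 emission ratio as inhibition.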
T cruzi growth-1: inhibitors of T. cruzi proliferation. T. cruzi beta-gal in NIH3T3, GalScreen luminescence, 90 h. inhibition, % at 8.34 µM. hit rate 5.9% among 77,000. AID 624255;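 active = mean inhibition above about 93%, with at least 55% of replicates each passing it, limit read from the data, passing the limit was not always enough; inconclusive = only one of those two conditions holds; inactive = neither condition holds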
T cruzi growth-2: Trypanosoma cruzi proliferation inhibition. shares compounds with T cruzi growth-1. inhibition, % at 8.35 µM. AID 651739. hit rate 72% among 5,600. T. cruzi beta-gal in NIH3T3, GalScreen luminescence, 90 h;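 active = mean replicate inhibition above about 95% and at least 55% of replicates individually reaching it, limit read from the data; inconclusive = only one of the two criteria is met; inactive = neither criterion is met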
T cruzi growth-3: inhibitors of T. cruzi proliferation. shares compounds with T cruzi growth-1. T. cruzi beta-gal in NIH3T3, GalScreen luminescence, 90 h. inhibition, % at 2.09 µM. hit rate 21% among 5,600. AID 651740;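 active = mean inhibition above about 95%, with at least 55% of replicates also reaching it, limit read from the data; inconclusive = meets just one of the two conditions; inactive = meets neither condition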;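 also: plate controls were neutral control median for no effect and positive control median for full effect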
3T3 cytotox: NIH/3T3 (mouse) viability loss; shares compounds with T cruzi growth-1; NIH/3T3 viability, CellTiter-Glo ATP luminescence, 90 h; cytotoxicity (signal decrease), % at 8.35 µM; hit rate 14% among 5,600;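 active = mean signal decrease across replicates above about 35% based on untreated-well scatter, with enough replicates individually passing, limit read from the data; inconclusive = no rule stated though some were filed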;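 also: 0% = median of neutral control wells and 100% = median of positive control wells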
3T3 cytotox 2: NIH/3T3 (mouse) viability loss; shares compounds with T cruzi growth-1; NIH/3T3 viability, CellTiter-Glo ATP luminescence, 90 h; hit rate 56% among 5,600; inhibition, % at 24.9 µM; AID 651744;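 active = mean loss of cell viability signal at or above a set limit, and enough replicates individually reaching it; inconclusive = meets only the mean limit or only the replicate share; inactive = meets neither condition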;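 also: 0% = median of neutral control wells and 100% = median of positive control wells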
An asterisk follows results filed as active; ? = inconclusive; / = no result shown; ! = not active in a repeat. This is a sample that favours compounds with a hit; in the whole collection about 5.9% have one here.

SMILES	Pf Dd2 inh	IDH1 mut inh	KDM4C inh	T cruzi growth-1	T cruzi growth-2	T cruzi growth-3	3T3 cytotox	3T3 cytotox 2
O=C(c1ccc(F)cc1)N1CCCCN2[C@H](CO)[C@H](c3ccc(/C=C/c4ccccc4)cc3)[C@H]2C1	-46.5	/	-1.2	60.9	/	/	/	/
OCCCNc1ncnc2oc(-c3ccccc3)c(-c3ccccc3)c12	/	2.5	/	/	/	/	/	/
COc1ccccc1C#Cc1ccc2c(c1)[C@H]1[C@H](CCN1C(=O)c1ccccc1)[C@H](CO)N2	-4.4	/	-2.2	100.3*	106.3*	84.0	30.5	82.7*
C[C@H](CO)N1C[C@H](C)[C@H](CN(C)S(=O)(=O)c2ccccc2)Oc2ncc(C#Cc3ccccc3)cc2C1=O	-20.1	0.5	-1.3	98.4	/	/	/	/
Cc1c(C(=O)Nc2sc3c(c2C(=O)NCc2ccco2)CCCC3)oc2ccccc12	/	-0.1	/	/	/	/	/	/
C[C@@H]1CN([C@@H](C)CO)C(=O)c2cccc(NC(=O)c3ccc(-c4nccs4)cc3)c2O[C@@H]1CN(C)Cc1ccc(-c2ccccc2)cc1	-78.2	0.3	-4.0	50.3	/	/	/	/
CO[C@@H]1CN(C)C(=O)c2ccc(NC(=O)C3CC3)cc2OC[C@H](C)N(Cc2cc(F)ccc2F)C[C@H]1C	-47.9	0.2	0.4	3.4	/	/	/	/
O=C(C[C@@H]1CC[C@@H](NC(=O)c2ccccc2)[C@@H](CO)O1)NCc1ccncn1	-0.6	0.1	6.4	25.7	/	/	/	/
CN1c2ccc(-c3ccc(C#N)cc3)cc2[C@@H]2[C@@H](CCN2C(=O)CC2CC2)[C@H]1CO	-8.5	/	-0.7	104.4*	106.3*	84.7	4.5	40.9*
O=C(C1CCC1)N1CC2(C1)[C@@H](c1ccccc1)[C@@H](CO)N2C(=O)NC1CCCC1	7.3	/	-1.8	/	/	/	/	/
CC(C)CC#Cc1cnc2c(c1)C(=O)N([C@@H](C)CO)C[C@H](C)[C@@H](CN(C)S(C)(=O)=O)O2	32.8	-6.5	1.2	23.1	/	/	/	/
C[C@H]1CN([C@@H](C)CO)S(=O)(=O)c2ccc(C#CCN(C)C)cc2O[C@H]1CN(C)CC1CC1	-38.5	-1.3	2.5	110.5*	?	43.3	14.8	12.3
OC[C@@H]1Nc2ccc(C#Cc3ccc(F)cc3)cc2[C@@H]2[C@H]1CCN2Cc1ccc2c(c1)OCO2	-64.4	/	-0.4	133.7*	103.1*	107.3*	38.1*	103.3*
N#C[C@H]1[C@H](c2ccc(C3=CCCC3)cc2)[C@H](CO)N1C(=O)C1CCC1	15.7	/	0.9	?	96.3*	23.8	-6.4	17.9
CC(C)CC#Cc1ccc2c(c1)O[C@@H](CN(C)Cc1ccccn1)[C@@H](C)CN([C@H](C)CO)S2(=O)=O	-17.2	-2.1	10.8	109.5*	105.6*	52.1	-7.2	104.1*
COCC(=O)N1CC2(C1)CN(Cc1ccccc1Cl)[C@H](CO)c1c2c2ccc(OC)cc2n1C	-72.6	/	0.2	/	/	/	/	/
COc1ccc(S(=O)(=O)Nc2ccc3c(c2)C(=O)N([C@H](C)CO)C[C@H](C)[C@@H](CN(C)S(=O)(=O)c2ccc(Cl)cc2)OCCCC[C@@H](C)O3)cc1	-25.2	0.5	-0.1	101.2*	108.1*	27.7	5.5	36.5*
O=C(Nc1nccs1)[C@H]1[C@H](CO)[C@H]2Cn3c(ccc(-c4ccccc4)c3=O)[C@H]2N1CC1CCCC1	-21.7	/	-0.3	98.0*	105.8*	56.7	27.2	64.2*
C[C@H]1CN([C@@H](C)CO)S(=O)(=O)c2ccc(/C=C/c3ccccc3)cc2O[C@H]1CN(C)C(=O)c1ccncc1	5.1	-0.1	-6.5	105.8*	108.9*	86.2	43.6*	70.3*
C[C@@H]1CN([C@H](C)CO)C(=O)c2cc(-c3ccc(C(=O)N(C)C)cc3)cnc2O[C@@H]1CN(C)C(=O)C1CC1	37.2	0.1	5.3	5.1	/	/	/	/
COc1ccccc1-c1ccc([C@H]2[C@H](CO)N3CCCCN(C(=O)c4cccnc4)C[C@@H]23)cc1	-14.6	/	-0.1	97.5*	?	69.9	?	39.4*
C[C@H]1CN([C@@H](C)CO)S(=O)(=O)c2ccc(C#Cc3ccc(F)cc3)cc2O[C@@H]1CN(C)C(=O)NC1CCCC1	-80.0	/	-0.5	116.8*	101.0*	74.5	-15.5	107.3*
C[C@@H]1CCCCO[C@H](CN(C)S(=O)(=O)c2cccs2)[C@H](C)CN([C@H](C)CO)C(=O)c2cc(NC(=O)Nc3ccc(F)cc3)ccc2O1	-84.6*	/	-4.1	?	112.7*	99.9*	-16.2	11.5
Cc1ccc(S(=O)(=O)Nc2ccc3c(c2)CC(=O)N([C@@H](C)CO)C[C@H](C)[C@@H](CN(C)C(=O)Nc2ccc(F)cc2)O3)cc1	-58.9	0.0	5.0	17.5	/	/	/	/
C[C@H](CO)N1C[C@H](C)[C@H](CN(C)C(=O)c2ccncc2)Oc2cc(C3=CCCC3)ccc2S1(=O)=O	-22.0	10.4	1.8	?	98.9*	61.7	8.7	21.2
SMILES	Pf Dd2 inh	IDH1 mut inh	KDM4C inh	T cruzi growth-1	T cruzi growth-2	T cruzi growth-3	3T3 cytotox	3T3 cytotox 2
C[C@H](CO)N1C[C@H](C)[C@@H](CN(C)C(=O)c2ccccc2)Oc2cc(/C=C/c3ccccc3)ccc2S1(=O)=O	-69.5	0.2	/	?	103.9*	59.4	6.1	42.6*
C[C@H](NC(=O)[C@H]1N[C@H]2c3ccc(-c4ccncc4)c(=O)n3C[C@H]2[C@@H]1CO)c1ccccc1	0.3	/	-2.9	56.3	/	/	/	/
C/C=C/c1ccc2c(c1)O[C@@H](CN(C)C(=O)Nc1cccc(F)c1)[C@@H](C)CN([C@H](C)CO)S2(=O)=O	-50.5	0.1	-1.3	66.2	/	/	/	/
C[C@@H]1CN([C@H](C)CO)C(=O)c2cc(/C=C/c3ccccc3)cnc2O[C@@H]1CN(C)C(=O)Nc1ccccc1F	-33.9	-4.9	-0.6	84.8	/	/	/	/
CNC[C@@H]1Oc2cc(C#Cc3cccc(OC)c3)ccc2S(=O)(=O)N([C@@H](C)CO)C[C@@H]1C	-69.1	-1.0	1.4	/	/	/	/	/
O=S(=O)(c1cccs1)N1CCCCN2[C@H](CO)[C@H](c3ccc(-c4ccccc4)cc3)[C@H]2C1	-1.1	/	-0.5	87.9	/	/	/	/
Cc1ccc(-c2ccc([C@H]3[C@@H](CO)N4CCCCN(C(=O)Nc5ccccc5)C[C@@H]34)cc2)cc1	28.6	/	-1.9	118.1*	106.2*	85.8	9.9	77.7*
C[C@@H]1CCCCO[C@@H](CN(C)Cc2ccc(C(=O)Nc3ccccc3N)cc2)[C@@H](C)CN([C@H](C)CO)C(=O)c2cc(NS(=O)(=O)c3ccc(Cl)cc3)ccc2O1	?	/	-0.6	/	/	/	/	/
